Data set [1] is described as follows: folding enthalpy; higher = less favourable; fluorescence melt of hairpins on a sequencing array, two-state fit. The note with it: sodium 0.088 M. The essentials:
(§1)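 Library hairpins on a sequenced MiSeq flow cell carried annealed Cy3 and quencher oligos, and their Cy3 fluorescence was imaged in 50 mM Na-HEPES pH 8.0 with 25 mM NaCl, in 2.5 °C steps up to 60 °C. Signals were normalised to Cy3 before quenching and to control constructs. Melting temperature and folding enthalpy were obtained from bootstrapped two-state fits, combined by inverse-variance weighting across four replicates, and the fitted temperatures were then raised by 9.35 °C to match UV melts.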

Data set [2] in a line: melting temperature; fluorescence melt of hairpins on a sequencing array, two-state fit, raised by 9.35 °C to match UV melts. The note with it: sodium 0.088 M. The essentials: as §1

For the sequence GACACACGAAAGTGGTC (((.(((....)))))), the folding enthalpy in data set [1] is -20.7 kcal/mol. For the same sequence, the Tm in data set [2] amounted to 49.7 °C.

As to GATCGATGTTTCGATC ((((((....)))))), in data set [1], the folding enthalpy was -43 kcal/mol. The Tm in data set [2] amounted to 53.5 °C.

Turning to GATCAAAGAATTGATC ((((((....)))))), in data set [1], the folding enthalpy was -21.8 kcal/mol. Also, the Tm in data set [2] worked out at 40 °C.

GTTGGTCGAAAGACTAAC (((.(((....))).))): the folding enthalpy in data set [1] was -25.9 kcal/mol. Also, the Tm in data set [2] is 50.9 °C.

For GATCTTATACAAGATC ((((((....)))))), the folding enthalpy in data set [1] is -33.8 kcal/mol. Moreover, the Tm in data set [2] was found to be 42.6 °C.

In the case of GGATACGGAAACGTGTTC (.(.(((....))).).), the folding enthalpy in data set [1] was -18.8 kcal/mol. The Tm in data set [2] is 32.2 °C.

In the case of GCGAAGGGAAACCTCCGC (((.(((....))).))), the folding enthalpy in data set [1] was -26.1 kcal/mol. Besides, the Tm in data set [2] was 46.6 °C.

Turning to GCTCATCGAAAGATTAGC (((.(((....))).))), the folding enthalpy in data set [1] was -34.5 kcal/mol. In addition, the Tm in data set [2] was determined as 42.8 °C.

Take GATCTAAAGCTAGATC ((((((....)))))): the folding enthalpy in data set [1] is -18.3 kcal/mol. Besides, the Tm in data set [2] is 35.4 °C.

GGGTTAGGAAACTAATCC ((.((((....)))).)): in data set [1], the folding enthalpy is -35.1 kcal/mol. In addition, the Tm in data set [2] was 42.7 °C.

In the case of GATCCAGGGTTGGATC ((((((....)))))), in data set [1], the folding enthalpy was -34.2 kcal/mol. Also, in data set [2], the Tm worked out at 50.8 °C.

GGAGACGAAAGTCTCTCC ((((((....)))..))): the folding enthalpy in data set [1] is -9.83 kcal/mol. In addition, in data set [2], the Tm was 54.5 °C.

For GTCGCAGGAAACTACGAC ((((.((....)).)))), the folding enthalpy in data set [1] was -32.1 kcal/mol. Besides, the Tm in data set [2] came out at 46.3 °C.

Turning to CGGCGCCGGAAACGGCCG (((..(((....)))))), the folding enthalpy in data set [1] was -8.91 kcal/mol. Moreover, the Tm in data set [2] came out at 54.8 °C.

GCATACGAAAGTAATTGC ((((((....)))..))): the folding enthalpy in data set [1] is -13.6 kcal/mol. Further, the Tm in data set [2] was found to be 32.7 °C.

With GCGGTCCGCCGC ((((....)))), the folding enthalpy in data set [1] is -19.7 kcal/mol. Further, the Tm in data set [2] was found to be 63.6 °C.

As for GCTGTGCGAAAGCATAGC (((.(((....))).))), the folding enthalpy in data set [1] was -57.9 kcal/mol. Moreover, in data set [2], the Tm was 59.4 °C.

Take GATCCGGGTCCGGATC ((((((....)))))): the folding enthalpy in data set [1] was -39.1 kcal/mol. The Tm in data set [2] was 62.5 °C.

As for GAGGATGGAAACATCTTC ((.((((....)))).)), the folding enthalpy in data set [1] is -27.1 kcal/mol. In addition, the Tm in data set [2] stood at 38.1 °C.

Regarding GATCGGCATACCGATC ((((((....)))))), the folding enthalpy in data set [1] is -40.5 kcal/mol. In addition, the Tm in data set [2] turned out to be 56.9 °C.

Turning to GGTTCTCGAAAGAGGACC (((.(((....))).))), the folding enthalpy in data set [1] was -42.8 kcal/mol. Further, in data set [2], the Tm is 57.2 °C.

GATCCCCCTTGGGATC ((((((....)))))): the folding enthalpy in data set [1] was -39.8 kcal/mol. In data set [2], the Tm amounted to 57.7 °C.

As for GTGCCAGGAAACTGGTAC ((.((((....)))).)), the folding enthalpy in data set [1] is -29.9 kcal/mol. Further, in data set [2], the Tm is 53.8 °C.

Regarding GCCGAGCGAAAGCGCTGC ((.(.((....)).).)), the folding enthalpy in data set [1] was -12.4 kcal/mol. In data set [2], the Tm was 45.6 °C.

GCGATCTGTCGC ((((....)))): the folding enthalpy in data set [1] was -33.5 kcal/mol. In data set [2], the Tm was 51.6 °C.

In the case of CGCTTCGGAAACGACGCG (((.(((....))).))), the folding enthalpy in data set [1] was -48.8 kcal/mol. Further, the Tm in data set [2] came to 51.5 °C.

With GCCGGAGGAAACTCCGAC (.(((((....))))).), the folding enthalpy in data set [1] is -13.1 kcal/mol. The Tm in data set [2] was found to be 49.9 °C.

For the sequence GGCACTACGAAAGTAGCC (((..(((....)))))), the folding enthalpy in data set [1] was -11.9 kcal/mol. Moreover, the Tm in data set [2] was found to be 39.3 °C.

Turning to GCGAGCGAAAGCTTCCGC ((((((....)))..))), the folding enthalpy in data set [1] is -16.6 kcal/mol. The Tm in data set [2] was 44.2 °C.

On to GGATGTGGAAACACGTCC (((.(((....))).))), for which, in data set [1], the folding enthalpy was -55.2 kcal/mol. The Tm in data set [2] is 53 °C.

For GATCTACGATTAGATC ((((((....)))))), the folding enthalpy in data set [1] is -27.4 kcal/mol. The Tm in data set [2] was determined as 34.9 °C.

Regarding GTTCTTCGAAAGAATAAC (((.(((....))).))), in data set [1], the folding enthalpy is -15.6 kcal/mol. Moreover, the Tm in data set [2] is 33.6 °C.

As to GATCCTCCTCAGGATC ((((((....)))))), the folding enthalpy in data set [1] was -45.2 kcal/mol. The Tm in data set [2] is 50.2 °C.

As to GGACACGAAAGTGTTCC ((((((....))).))), the folding enthalpy in data set [1] is -17.5 kcal/mol. Moreover, the Tm in data set [2] was found to be 56 °C.

With GATCTAATGCTAGATC ((((((....)))))), the folding enthalpy in data set [1] was -29.5 kcal/mol. Further, the Tm in data set [2] is 36.5 °C.

Consider GCATCAGGAAACTGGTGC (((.(((....))).))), for which the folding enthalpy in data set [1] was -40.9 kcal/mol. Also, the Tm in data set [2] was determined as 53.4 °C.

As for GTGTCCGAAAGGATGCAC ((((((....)))..))), in data set [1], the folding enthalpy was -15.8 kcal/mol. Also, in data set [2], the Tm was 42.9 °C.

The record behind these values is the array DNA melting data of Ke et al. (doi:10.1101/2024.01.08.574731).
